Experiment [1] relates to Escherichia coli. The experiment is described as follows: Inhibition of Escherichia coli DHDPS-catalyzed condensation of pyruvate and aspartate semi-aldehyde at 5 mM measured after 1 min by UV-spectrophotometric analysis. A digest of the protocol:
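E. coli DHDPS in 200 mM HEPES pH 8.0 was pre-incubated 1 min with inhibitor (from 100% DMSO; final 5 mM), with a DMSO-only control. Activity was then read by the coupled DHDPR assay, following NADPH oxidation at 340 nm at 30 °C. The result is % inhibition relative to the control.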

Experiment [2] deals with Escherichia coli. The experiment is described as follows: Inhibition of Escherichia coli DHDPS-catalyzed condensation of pyruvate and aspartate semi-aldehyde at 50 mM after 60 mins by UV-spectrophotometric analysis.
The test system of experiment [3] is Escherichia coli. The experiment is described as follows: (§1) Inhibition of Escherichia coli DHDPS-catalyzed condensation of pyruvate and aspartate semi-aldehyde by UV-spectrophotometric analysis. The note with it: TDE = time-dependent effect. A digest of the protocol: (§2)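 Time-dependent assay: DHDPS in HEPES pH 8.0 (raised to 500 mM for the acidic inhibitor) was pre-incubated with inhibitor at 0.5–25 mM. Aliquots were serially diluted before adding to substrates, and residual rate was measured by DHDPR/NADPH coupling at 340 nm at 30 °C. Decay curves of v_t/v_0 were fitted per Copeland. Ki app came from a y-intercept isotherm midpoint, and Ki* app from k_obs versus [I].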

Experiment [4] can be described thus: as §1. The settings on record: read-out: Ki(app). A digest of the protocol: as §2

The record followed here is ChEMBL document CHEMBL1955825, “1,3-Phenylene bis(ketoacid) derivatives as inhibitors of Escherichia coli dihydrodipicolinate synthase” (Bioorg Med Chem, 2012).

As a reminder, the inhibition is the change of the read-out against control, counted positive when it falls.

Turning to `O=C(O)/C(=N\O)c1cccc(/C(=N/O)C(=O)O)c1`, the inhibition amounted to 23% in the experiment on Escherichia coli [1] and 34% in the experiment on Escherichia coli [2].
With `COC(=O)C(=O)c1cccc(C(=O)C(=O)OC)c1O`, the inhibition is 10% in the experiment with Escherichia coli [1] and “tde” in the experiment on Escherichia coli [3]. The Ki in experiment [4] worked out at 40 µM.
On to `O=C(O)C(=O)c1cccc(C(=O)C(=O)O)c1O`, for which the results for the inhibition with Escherichia coli [1] and in the experiment on Escherichia coli [3] were 10% and “tde”, respectively. Moreover, the Ki in experiment [4] was found to be 290 µM.
For the compound `COC(=O)/C(=N\O)c1cccc(/C(=N/O)C(=O)OC)c1`, in the experiment on Escherichia coli [1], the inhibition amounted to 15%. Also, the Ki in experiment [4] turned out to be 330 µM.
The compound `COC(=O)C(=O)c1cccc(C(=O)C(=O)OC)c1` returned an inhibition with Escherichia coli [1] of 2%.
In turn, `O=C(O)C(=O)c1cccc(C(=O)C(=O)O)c1` showed an inhibition with Escherichia coli [1] of 49%. In addition, in experiment [4], the Ki turned out to be 2960 µM.
